Data set [1] concerns Escherichia coli. Description: Antibacterial activity against Escherichia coli ATCC 25922 by agar-based assay. Format: functional, organism-based.
The subject of data set [2] is Staphylococcus aureus. Briefly: Antibacterial activity against methicillin-sensitive Staphylococcus aureus Wichita by agar-based assay. Format: functional, organism-based.
The subject of data set [3] is Pseudomonas aeruginosa. Description: Antibacterial activity against Pseudomonas aeruginosa Boston 41501 by agar-based assay. Format: functional, organism-based.
For data set [4], the system named is Bacillus subtilis. Description: Antibacterial activity against Bacillus subtilis NRS 231 by agar-based assay. Format: functional, organism-based.
For data set [5], the system named is Leishmania donovani. Description: Antileishmanial activity against Leishmania donovani MHOM/ET/67/HU3 axenic promastigotes assessed as parasite growth inhibition after 72 hrs by resorufin dye based fluorometric analysis. The data set is classed as functional, organism-based. As to conditions: MHOM/ET/67/HU3, 72 h. The gist of the method:
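Axenic promastigotes, 1×10^5 per well in log phase, in M199 pH 7.4 with 10% heat-inactivated FCS at 28 °C. Ten 2-fold dilutions from 0.125 to 64 µM (10 mM DMSO stocks) were incubated for 72 h; miltefosine was the reference. Alamar Blue was added for 3 h, read at ex 536/em 588 nm, normalized to untreated wells, and IC50 obtained by variable-slope fit.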

In data set [6] the test system is Escovopsis. Description: Antifungal activity against Escovopsis ICBG741 at 100 ug measured after 21 days by ISP-2 agar based assay. Format: functional. As to conditions: dose 100.0 µg, time 21.0 day. An outline of the steps:
(§1)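 Agar plug challenge on ISP-2: the producing bacterium was grown alone at plate centre for 7 days, then each fungal strain was point-inoculated 3 cm from centre. 100 µg of compound or miconazole was applied directly at plate centre. Plates were monitored for 21 days at 28 °C, with two replicates per sample–fungus pair.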

Data set [7] concerns Escovopsis. Description: Antifungal activity against Escovopsis ICBG1251 at 100 ug measured after 21 days by ISP-2 agar based assay. Format: functional. As to conditions: dose 100.0 µg, time 21.0 day. The gist of the method: as §1
For data set [8], the system named is Trichoderma. Description: Antifungal activity against Trichoderma ICBG1100 at 100 ug measured after 21 days by ISP-2 agar based assay. The data set is classed as functional, organism-based. As to conditions: dose 100.0 µg, time 21.0 day. An outline of the steps:
as §1

Data set [9] relates to Escovopsis. Briefly: Antifungal activity against Escovopsis ICBG740 at 100 ug measured after 21 days by ISP-2 agar based assay. The data set is classed as functional. As to conditions: dose 100.0 µg, time 21.0 day. An outline of the steps: as §1
Data set [10] has as its system Escovopsis. Description: Antifungal activity against Escovopsis ICBG711 at 100 ug measured after 21 days by ISP-2 agar based assay. Format: functional. As to conditions: dose 100.0 µg, time 21.0 day. An outline of the steps: as §1
Data set [11] deals with Cunninghamella. Briefly: Antifungal activity against Cunninghamella ICBG752 at 100 ug measured after 21 days by ISP-2 agar based assay. As to conditions: dose 100.0 µg, time 21.0 day. The data set is classed as functional, organism-based. An outline of the steps: as §1
A short description of data set [12]: Cytotoxicity against human THP1 cells assessed as growth inhibition after 120 hrs by Alamar blue dye based fluorometric analysis. The data set is classed as cell-based. As to conditions: THP-1 cells. An outline of the steps:
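PMA-differentiated THP-1 cells (2×10^4/well, PMA 20 ng/mL, 72 h, 37 °C, 5% CO2) were exposed to serial dilutions for 120 h with a doxorubicin control. Alamar Blue was added for 3 h, read at ex 536/em 588 nm, and inhibition taken relative to untreated wells. IC50 was from a variable-slope fit; mean ± SD of 3 biological replicates.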
(Alamar Blue is a resazurin reagent that responds to reducing activity.)

In data set [13] the test system is Leishmania donovani. Description: Antileishmanial activity against Leishmania donovani MHOM/ET/67/HU3 amastigotes infected in human THP1 cells assessed as parasite growth inhibition after 120 hrs by giemsa staining based inverted microscopic analysis. As to conditions: MHOM/ET/67/HU3, THP-1, 120 h. Format: functional, organism-based. An outline of the steps:
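THP-1 cells (2×10^4/well, RPMI-1640) were differentiated with PMA 20 ng/mL for 72 h at 37 °C, 5% CO2. They were infected with late-stage promastigotes (2×10^5/well) for 24 h, washed, then exposed to serial dilutions for 120 h with a miltefosine control. Cells were methanol-fixed and Giemsa-stained, and amastigotes per macrophage counted microscopically relative to untreated wells. IC50 was from a variable-slope fit.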

A short description of data set [14]: Selectivity index, ratio of CC50 for human THP1 cells to IC50 for antileishmanial activity against Leishmania donovani MHOM/ET/67/HU3 amastigotes infected in human THP1 cells after 120 hrs. Format: toxicity, cell-based. As to conditions: read-out: Ratio CC50/IC50. An outline of the steps: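 Index computed as CC50 in PMA-differentiated THP-1 cells (120 h Alamar Blue read-out) divided by IC50 against intracellular amastigotes in THP-1 (120 h exposure, Giemsa count).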

SMILES strings stand for the structures. pIC50: −log10 of the molar value. Calls of active or inactive are those of the source. The calls are words filed in the database; no cut-off is given here.

Results on five compounds are retold here after ChEMBL document CHEMBL4715906, “Antileishmanial macrolides from ant-associated Streptomyces sp. ISID311” (Bioorg Med Chem, 2021).

As to `CC[C@H](O[C@H]1C[C@@](C)(O)[C@H](O[C@H]2CC[C@H](OC(=O)[C@H](C)[C@H](O)c3ccc4c(c3)C(=O)C=C(C)C4=O)[C@@H](C)O2)[C@H](C)O1)[C@H](C)[C@H](O)[C@@H](C)[C@H](O)[C@H](C)[C@H]1OC(=O)/C=C/[C@H](C)[C@H](O)C[C@H](O)CCC[C@@H](O)CC[C@@H](C)[C@H](O)C(=O)[C@]2(O)O[C@H](C[C@@H](O)C[C@H](O)C[C@H](O)CCC[C@H](O)[C@@H]3O[C@H]3[C@@H]1C)C[C@H](O)[C@H]2O`, the result in data set [1], in [2], in data set [3], in data set [4], in data set [8] and in data set [11] was inactive. The figures for the negative logarithm of the IC50 (pIC50) in data set [5] and in data set [13] were 7.34 and 7.14, respectively. The result in data set [6], in [7], in data set [9] and in [10] was Active. In addition, the CC50 (in general, the concentration that lowers cell viability or growth by half) at 120 h in data set [12] was determined as 6070 nM. Further, the selectivity ratio at 120 h in data set [14] is 83.2.
Regarding `COc1cccc2c1C(=O)c1c(O)c3c(c(O)c1C2=O)C[C@@](O)(C(=O)CO)C[C@@H]3O[C@H]1C[C@H](N)[C@H](O)[C@H](C)O1` [DOXORUBICIN], the 50% cytotoxic concentration (CC50) at 120 h in [12] was determined as 580 nM.
As to `CCCCCCCCCCCCCCCCOP(=O)([O-])OCC[N+](C)(C)C` [MILTEFOSINE], the pIC50 – broadly, the negative decadic logarithm of the IC50, by convention in mol/L – in data set [5] was 5.30; in data set [13], 5.27. The half-maximal cytotoxic concentration (CC50) at 120 h in data set [12] was found to be 60700 nM. Besides, the selectivity ratio at 120 h in [14] amounted to 11.4.
`CC[C@H](O[C@H]1C[C@@](C)(O)[C@H](O[C@H]2CC[C@H](OC(=O)[C@H](C)[C@H](O)c3ccc4c(c3)C(=O)C=C(C)C4=O)[C@@H](C)O2)[C@H](C)O1)[C@H](C)[C@H](O)[C@@H](C)[C@H](O)[C@H](C)[C@H]1OC(=O)/C=C/[C@H](C)[C@H](O)C[C@H](O)CCC[C@@H](O)CC[C@@H](C)[C@H](O)C(=O)[C@@]2(O)C[C@@H](O)C[C@@H](C[C@@H](O)C[C@H](O)C[C@H](O)CCC[C@H](O)[C@@H]3O[C@H]3[C@@H]1C)O2`: the outcome in [1], in [2], in data set [3], in data set [4], in data set [8] and in data set [11] was inactive. The pIC50 in [5] was 7.47; in data set [13], 7.04. The outcome in data set [6], in [7], in data set [9] and in data set [10] was Active. For the same compound, the CC50 at 120 h in data set [12] was found to be 6400 nM. Besides, in data set [14], the selectivity ratio at 120 h was determined as 70.3.
For the compound `CC[C@H](O[C@H]1C[C@@](C)(O)[C@H](O[C@H]2CC[C@H](OC(=O)[C@H](C)[C@H](O)c3ccc4c(c3)C(=O)C=C(C)C4=O)[C@@H](C)O2)[C@H](C)O1)[C@H](C)[C@H](O)[C@@H](C)[C@H](O)[C@H](C)[C@H]1OC(=O)/C=C/[C@H](C)[C@H](O)C[C@H](O)CCC[C@@H](O)CC[C@@H](C)[C@H](O)C(=O)[C@@]2(O)C[C@@H](O)C[C@@H](C[C@@H](O)C[C@H](O)C[C@H](O)CCC[C@H](O)/C=C/[C@@H]1C)O2`, the result in data set [1], in [2], in data set [3], in [4], in data set [8] and in data set [11] was inactive. Also, the pIC50 was 6.93 in data set [5] and 5.63 in data set [13]. Further, the outcome in data set [6], in [7], in data set [9] and in data set [10] was Active. Further, the CC50 at 120 h in [12] worked out at 11500 nM. In addition, the selectivity ratio at 120 h in data set [14] turned out to be 4.94.
